ChEMBL document CHEMBL1153046, “Synthesis and antitumor activity of substituted triazolo[4,3-a]pyrimidin-6-sulfonamide with an incorporated thiazolidinone moiety” (2009)

Columns and labels:
Type in all cases: functional
MOLT-4 = assay: Growth inhibition of human MOLT4 cells after 48 hrs by sulforhodamine B assay; settings: MOLT-4, 48 h; for CC50: read-out: LC50 (the source's name)
Summary of the method: (§1)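 NCI 60-cell-line panel. Cells are grown in RPMI1640 with 5% fetal calf serum and 2 mM L-glutamine, seeded at a density set by growth characteristics, and preincubated 24 h. Compound is tested at a minimum of five concentrations at 10-fold dilution, with 48 h continuous exposure. Viability is read by sulforhodamine B protein assay. GI50, TGI and LC50 come from dose-response curves.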

SR = assay: Growth inhibition of human SR cells after 48 hrs by sulforhodamine B assay
Summary of the method: (§2)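 NCI 60-cell-line panel (nine cancer types), with cells grown in RPMI1640 plus 5% fetal calf serum and 2 mM L-glutamine. Cells are seeded at a density that depends on the line and preincubated 24 h. Compounds are then applied at a minimum of five 10-fold dilutions over a 5-log range with 48 h continuous exposure. Viability is read by SRB protein assay, and GI50 is derived from dose-response curves in units of 10^-5 M.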

A549 = assay: Growth inhibition of human A549 cells after 48 hrs by sulforhodamine B assay; settings: A549, 48 h; summary of the method: as §1
EKVX = assay: Growth inhibition of human EKVX cells after 48 hrs by sulforhodamine B assay; summary of the method: as §1
HOP-92 = assay: Growth inhibition of human HOP92 cells after 48 hrs by sulforhodamine B assay; settings: HOP-92, 48 h; summary of the method: as §1
NCI-H322M = assay: Growth inhibition of human NCI-H322M cells after 48 hrs by sulforhodamine B assay; summary of the method: as §1
NCI-H460 = assay: Growth inhibition of human NCI-H460 cells after 48 hrs by sulforhodamine B assay; settings: NCI-H460, 48 h; summary of the method: as §1
NCI-H522 = assay: Growth inhibition of human NCI-H522 cells after 48 hrs by sulforhodamine B assay; settings: NCI-H522, 48 h; summary of the method: as §1
HCC 2998 = assay: Growth inhibition of human HCC2998 cells after 48 hrs by sulforhodamine B assay; settings: HCC 2998, 48 h; summary of the method: as §1
HCT-15 = assay: Growth inhibition of human HCT15 cells after 48 hrs by sulforhodamine B assay; settings: HCT-15, 48 h; summary of the method: as §1
SW-620 = assay: Growth inhibition of human SW620 cells after 48 hrs by sulforhodamine B assay; settings: SW-620, 48 h; summary of the method: as §2
SF-295 = assay: Growth inhibition of human SF295 cells after 48 hrs by sulforhodamine B assay; settings: SF-295, 48 h; summary of the method: as §1
SNB-19 = assay: Growth inhibition of human SNB19 cells after 48 hrs by sulforhodamine B assay; settings: SNB-19, 48 h; summary of the method: as §2
SNB-75 = assay: Growth inhibition of human SNB75 cells after 48 hrs by sulforhodamine B assay; settings: SNB-75, 48 h; summary of the method: as §2
U-251 = assay: Growth inhibition of human U251 cells after 48 hrs by sulforhodamine B assay; settings: U-251, 48 h; summary of the method: as §2
LOX IMVI = assay: Growth inhibition of human LOXIMVI cells after 48 hrs by sulforhodamine B assay; summary of the method: as §1
SK-MEL-28 = assay: Growth inhibition of human SK-MEL-28 cells after 48 hrs by sulforhodamine B assay; settings: SK-MEL-28, 48 h; summary of the method: as §1
OVCAR-3 = assay: Growth inhibition of human OVCAR-3 cells after 48 hrs by sulforhodamine B assay; settings: OVCAR-3, 48 h; summary of the method: as §1
OVCAR-4 = assay: Growth inhibition of human OVCAR4 cells after 48 hrs by sulforhodamine B assay; settings: OVCAR-4, 48 h; summary of the method: as §1
SK-OV-3 = assay: Growth inhibition of human SKOV3 cells after 48 hrs by sulforhodamine B assay; settings: SK-OV-3, 48 h; summary of the method: as §1
786-0 = assay: Growth inhibition of human 786-0 cells after 48 hrs by sulforhodamine B assay; settings: 786-0, 48 h; for CC50: read-out: LC50 (the source's name); summary of the method: as §1
ACHN = assay: Growth inhibition of human ACHN cells after 48 hrs by sulforhodamine B assay; settings: for CC50: read-out: LC50 (the source's name); summary of the method: as §1
RXF 393 = assay: Growth inhibition of human RXF393 cells after 48 hrs by sulforhodamine B assay; settings: RXF 393, 48 h; for CC50: read-out: LC50 (the source's name); summary of the method: as §1
TK-10 = assay: Growth inhibition of human TK10 cells after 48 hrs by sulforhodamine B assay; settings: TK-10, 48 h; summary of the method: as §2
UO-31 = assay: Growth inhibition of human UO31 cells after 48 hrs by sulforhodamine B assay; settings: UO-31, 48 h; summary of the method: as §2
PC-3 = assay: Growth inhibition of human PC3 cells after 48 hrs by sulforhodamine B assay; settings: PC-3, 48 h; summary of the method: as §1
DU-145 = assay: Growth inhibition of human DU145 cells after 48 hrs by sulforhodamine B assay; settings: DU-145, 48 h; summary of the method: as §1
[1] = Growth inhibition of human Hs 578T cells after 48 hrs by sulforhodamine B assay; summary of the method: as §1
BT-549 = assay: Growth inhibition of human BT549 cells after 48 hrs by sulforhodamine B assay; settings: BT-549, 48 h; summary of the method: as §1
T47D = assay: Growth inhibition of human T47D cells after 48 hrs by sulforhodamine B assay; summary of the method: as §2
HL-60(TB) = assay: Growth inhibition of human HL-60(TB) cells after 48 hrs by sulforhodamine B assay; settings: HL-60, 48 h
Summary of the method: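 NCI 60-cell-line panel. Cells were grown in RPMI1640 with 5% fetal calf serum and 2 mM L-glutamine, seeded at a density suited to each line, and preincubated 24 h. Compounds were tested at a minimum of five concentrations at 10-fold dilutions over a 5-log range, with 48 h continuous exposure. Growth was read by sulforhodamine B protein staining, and GI50 was taken from dose-response curves.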

COc1ccc(/C=N/c2nc3[nH]nc(C)n3c(=O)c2S(=O)(=O)NN2C(=O)C(CN3CCOCC3)SC2c2cccs2)cc1 (stereo not drawn)
GI50 (MOLT-4): 4.08 µM
TGI (MOLT-4): 40.6 µM
CC50 (MOLT-4): > 100 µM
GI50 (SR): 1.1 µM
LC50 (concentration killing 50% of cells) (SR): 9.2 µM
TGI (SR): 3.2 µM
GI50 (A549): 19.1 µM
TGI (A549): > 100 µM
GI50 (EKVX): 54.1 µM
TGI (EKVX): > 100 µM
GI50 (HOP-92): 12.4 µM
LC50 (HOP-92): > 100 µM
TGI (HOP-92): > 100 µM
GI50 (NCI-H322M): 56.9 µM
TGI (NCI-H322M): > 100 µM
GI50 (NCI-H460): 5.32 µM
TGI (NCI-H460): > 100 µM
GI50 (NCI-H522): 4.35 µM
TGI (NCI-H522): 27.3 µM
GI50 (HCC 2998): 3.96 µM
LC50 (HCC 2998): 64.8 µM
TGI (HCC 2998): 31.3 µM
GI50 (HCT-15): 4.52 µM
TGI (HCT-15): 71.7 µM
GI50 (SW-620): 6.11 µM
GI50 (SF-295): 4.69 µM
LC50 (concentration killing 50% of cells) (SF-295): > 100 µM
TGI (SF-295): > 100 µM
GI50 (SNB-19): 34.5 µM
TGI (SNB-19): > 100 µM
GI50 (SNB-75): 35.5 µM
TGI (SNB-75): > 100 µM
GI50 (U-251): 15.6 µM
LC50 (U-251): > 100 µM
TGI (U-251): > 100 µM
GI50 (LOX IMVI): 8.97 µM
TGI (LOX IMVI): > 100 µM
GI50 (SK-MEL-28): 82.1 µM
TGI (SK-MEL-28): > 100 µM
GI50 (OVCAR-3): 3.6 µM
LC50 (concentration killing 50% of cells) (OVCAR-3): > 100 µM
TGI (OVCAR-3): > 100 µM
GI50 (OVCAR-4): > 100 µM
LC50 (OVCAR-4): > 100 µM
TGI (OVCAR-4): > 100 µM
GI50 (SK-OV-3): 20.2 µM
TGI (SK-OV-3): > 100 µM
GI50 (786-0): 5.82 µM
TGI (786-0): > 100 µM
CC50 (786-0): > 100 µM
GI50 (ACHN): 5.48 µM
TGI (ACHN): > 100 µM
CC50 (ACHN): > 100 µM
GI50 (RXF 393): 16.6 µM
TGI (RXF 393): 94.2 µM
CC50 (RXF 393): > 100 µM
GI50 (TK-10): 20.8 µM
LC50 (TK-10): > 100 µM
TGI (TK-10): 92 µM
GI50 (UO-31): 14.5 µM
LC50 (UO-31): > 100 µM
TGI (UO-31): 86.4 µM
GI50 (PC-3): 3.92 µM
LC50 (concentration killing 50% of cells) (PC-3): > 100 µM
TGI (PC-3): 95.8 µM
GI50 (DU-145): 16 µM
LC50 (concentration giving 50% net cell kill) (DU-145): > 100 µM
TGI (DU-145): > 100 µM
GI50 [1]: 13.3 µM
LC50 (concentration killing 50% of cells) [1]: > 100 µM
TGI [1]: 82.1 µM
GI50 (BT-549): 18 µM
TGI (BT-549): > 100 µM
GI50 (T47D): 48 µM
TGI (T47D): > 100 µM

COc1ccc(/C=N/c2nc3[nH]nc(C)n3c(=O)c2S(=O)(=O)NN2C(=O)C(CN3CCOCC3)SC2c2ccc(OC)cc2)cc1 (stereo not drawn)
GI50 (HL-60(TB)): 9.8 µM
LC50 (HL-60(TB)): 74.3 µM
TGI (HL-60(TB)): 27.2 µM
GI50 (MOLT-4): 13.6 µM
TGI (MOLT-4): 34.4 µM
CC50 (MOLT-4): 86.8 µM
GI50 (SR): 11.7 µM
LC50 (concentration killing 50% of cells) (SR): 71.5 µM
TGI (SR): 28.9 µM
GI50 (A549): 29.6 µM
TGI (A549): > 100 µM
GI50 (EKVX): 93.9 µM
TGI (EKVX): > 100 µM
GI50 (HOP-92): 36.3 µM
LC50 (HOP-92): > 100 µM
TGI (HOP-92): > 100 µM
GI50 (NCI-H322M): 39.8 µM
TGI (NCI-H322M): > 100 µM
GI50 (NCI-H460): 87.7 µM
TGI (NCI-H460): > 100 µM
GI50 (NCI-H522): 32.5 µM
TGI (NCI-H522): > 100 µM
GI50 (HCC 2998): 22 µM
LC50 (HCC 2998): > 100 µM
TGI (HCC 2998): > 100 µM
GI50 (HCT-15): 26.7 µM
TGI (HCT-15): > 100 µM
GI50 (SW-620): 47.1 µM
GI50 (SF-295): 33.2 µM
LC50 (concentration killing 50% of cells) (SF-295): > 100 µM
TGI (SF-295): > 100 µM
GI50 (SNB-19): > 100 µM
TGI (SNB-19): > 100 µM
GI50 (SNB-75): 57.3 µM
TGI (SNB-75): > 100 µM
GI50 (U-251): 40.4 µM
LC50 (U-251): > 100 µM
TGI (U-251): > 100 µM
GI50 (LOX IMVI): 21.6 µM
TGI (LOX IMVI): 62.4 µM
GI50 (SK-MEL-28): > 100 µM
TGI (SK-MEL-28): > 100 µM
GI50 (OVCAR-3): 22.5 µM
LC50 (concentration killing 50% of cells) (OVCAR-3): > 100 µM
TGI (OVCAR-3): 60.5 µM
GI50 (OVCAR-4): 94.4 µM
LC50 (OVCAR-4): > 100 µM
TGI (OVCAR-4): > 100 µM
GI50 (SK-OV-3): > 100 µM
TGI (SK-OV-3): > 100 µM
GI50 (786-0): 67.1 µM
TGI (786-0): > 100 µM
CC50 (786-0): > 100 µM
GI50 (ACHN): 23.1 µM
TGI (ACHN): 92.6 µM
CC50 (ACHN): > 100 µM
GI50 (RXF 393): 15 µM
TGI (RXF 393): > 100 µM
CC50 (RXF 393): > 100 µM
GI50 (TK-10): 40.1 µM
LC50 (TK-10): > 100 µM
TGI (TK-10): > 100 µM
GI50 (UO-31): 39.6 µM
LC50 (UO-31): > 100 µM
TGI (UO-31): > 100 µM
GI50 (PC-3): 24.6 µM
LC50 (concentration killing 50% of cells) (PC-3): > 100 µM
TGI (PC-3): > 100 µM
GI50 (DU-145): 28.8 µM
LC50 (concentration giving 50% net cell kill) (DU-145): > 100 µM
TGI (DU-145): > 100 µM
GI50 [1]: 41.1 µM
LC50 (concentration killing 50% of cells) [1]: > 100 µM
TGI [1]: > 100 µM
GI50 (BT-549): > 100 µM
TGI (BT-549): > 100 µM
GI50 (T47D): > 100 µM
TGI (T47D): > 100 µM
